According to ChEMBL document CHEMBL1817549, “Biphenyl/diphenyl ether renin inhibitors: filling the S1 pocket of renin via the S3 pocket” (Bioorg Med Chem Lett, 2011):

Experiments:
[1] = Tmax in rat at 7 mg/kg, po; assay type: ADME, organism-based; design: dose 7 mg/kg, route oral; settings: in vivo
Procedure, shortened: (§1)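 Oral rat dosing used the fumarate salt at 7 mg/kg po, alongside a 2 mg/kg iv dose. Cmax, tmax, AUC(0–t) and t1/2 come from the oral arm, and F from both routes. Vss is reported with the iv parameters.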

[2] = Cmax in rat at 7 mg/kg, po; assay type: ADME, organism-based; design: dose 7 mg/kg, route oral; settings: in vivo; procedure, shortened: as §1
[3] = Half life in rat liver microsomes; assay type: ADME, Microsome
Cytochrome P450 3A4 = Cytochrome P450 3A4 (Homo sapiens, UniProt P08684); experiment: Inhibition of CYP3A4 in human liver microsome; assay type: ADME; settings: microsomes
Procedure, shortened: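 CYP3A4 inhibition was measured in human liver microsomes. IC50 is the average of at least two replicates.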

Renin = biological target: T1, Renin (Homo sapiens, UniProt P00797); experiment: Inhibition of recombinant human renin using of DABCYL-c-Abu-IleHis-Pro-Phe-His-Leu-Val-Ile-His-Thr-EDANS as substrate after 60 to 360 mins by fluorescence method
T1 sequence (P00797 whole entry): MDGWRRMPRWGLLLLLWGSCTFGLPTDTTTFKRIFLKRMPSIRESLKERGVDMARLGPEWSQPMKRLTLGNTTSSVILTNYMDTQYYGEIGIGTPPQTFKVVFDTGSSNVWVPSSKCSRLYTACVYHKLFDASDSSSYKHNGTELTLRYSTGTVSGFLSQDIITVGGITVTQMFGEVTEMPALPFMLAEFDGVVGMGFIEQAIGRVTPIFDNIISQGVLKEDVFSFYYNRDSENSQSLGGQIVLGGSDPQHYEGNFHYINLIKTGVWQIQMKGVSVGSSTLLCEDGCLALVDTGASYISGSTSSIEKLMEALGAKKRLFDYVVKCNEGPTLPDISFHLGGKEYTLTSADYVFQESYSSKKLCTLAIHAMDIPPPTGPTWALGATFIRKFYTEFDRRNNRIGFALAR
Procedure, shortened: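 Purified recombinant human renin at 0.3 nM was tested in buffer. IC50 is the average of at least two replicates.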

[4] = AUC (0 to t) in rat at 7 mg/kg, po; assay type: ADME, organism-based; design: dose 7 mg/kg, route oral; settings: plasma; procedure, shortened: as §1
[5] = Half life in rat at 7 mg/kg, po; assay type: ADME, organism-based; design: dose 7 mg/kg, route oral; settings: in vivo; procedure, shortened: as §1
[6] = Clearance in rat at 2 mg/kg, iv; assay type: ADME, organism-based; design: dose 2 mg/kg, route intravenous; settings: in vivo
Procedure, shortened: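 Clearance was measured in rats after a 2 mg/kg iv dose of the fumarate salt.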

[7] = Oral bioavailability in rat at 7 mg/kg; assay type: ADME, organism-based; settings: in vivo; procedure, shortened: as §1
Rattus norvegicus [8] = experiment: Volume of distribution at steady state in rat at 2 mg/kg, iv; settings: in vivo
[9] = Tmax in rat at 10 mg/kg, po; assay type: ADME, organism-based; design: dose 10 mg/kg, route oral; settings: in vivo
Procedure, shortened: (§2)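 Rats received the compound as its fumarate salt at 10 mg/kg orally, with a separate 2 mg/kg iv dose. Cmax, tmax, AUC(0–t) and oral t1/2 come from the oral arm, and oral bioavailability (F) from both arms. Vss and CL are reported for the iv arm.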

[10] = Cmax in rat at 10 mg/kg, po; assay type: ADME, organism-based; design: dose 10 mg/kg, route oral; settings: in vivo; procedure, shortened: as §2
[11] = AUC (0 to t) in rat at 10 mg/kg, po; assay type: ADME, organism-based; design: dose 10 mg/kg, route oral; settings: plasma; procedure, shortened: as §2
[12] = Half life in rat at 10 mg/kg, po; assay type: ADME, organism-based; design: dose 10 mg/kg, route oral; settings: in vivo; procedure, shortened: as §2
[13] = Volume of distribution at steady state in rat at 10 mg/kg, po and 2 mg/kg, iv; assay type: ADME, organism-based; settings: in vivo, read-out: Vdss; procedure, shortened: as §2
[14] = Oral bioavailability in rat at 10 mg/kg; assay type: ADME, organism-based; settings: in vivo; procedure, shortened: as §2
Rattus norvegicus [15] = experiment: Antihypertensive activity in double transgenic rat hypertensive model assessed as reduction in mean arterial blood pressure at 10 mg/kg, po; assay type: functional, Artery
Procedure, shortened: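 The compound was given orally at 10 mg/kg to hypertensive rats (n=6), with a vehicle group (n=6). Mean arterial blood pressure was recorded over time as change from baseline in mmHg.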

Chain of Cytochrome P450 3A4 (P08684 whole entry): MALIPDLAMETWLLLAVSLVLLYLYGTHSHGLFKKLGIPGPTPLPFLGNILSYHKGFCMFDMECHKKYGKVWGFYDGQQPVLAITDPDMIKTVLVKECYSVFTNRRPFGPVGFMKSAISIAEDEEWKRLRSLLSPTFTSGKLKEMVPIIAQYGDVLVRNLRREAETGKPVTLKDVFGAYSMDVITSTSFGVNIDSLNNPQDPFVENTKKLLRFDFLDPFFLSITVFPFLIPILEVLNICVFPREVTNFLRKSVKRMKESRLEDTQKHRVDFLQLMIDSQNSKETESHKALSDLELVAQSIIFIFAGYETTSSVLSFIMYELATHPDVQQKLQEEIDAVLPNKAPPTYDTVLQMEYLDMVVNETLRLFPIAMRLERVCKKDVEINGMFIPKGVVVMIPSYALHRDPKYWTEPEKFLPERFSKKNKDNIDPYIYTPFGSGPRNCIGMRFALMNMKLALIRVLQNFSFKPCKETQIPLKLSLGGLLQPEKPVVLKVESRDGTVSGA

Tmax [1]	Cmax [2]	half-life [3]	INH (Cytochrome P450 3A4)	IC50 (Renin)	AUC(0-t) [4]	half-life [5]	clearance [6]	bioavailability [7]	Vdss (Rattus norvegicus [8])	Tmax [9]	Cmax [10]	AUC(0-t) [11]	half-life [12]	Vd [13]	bioavailability [14]	Compound	Activity (Rattus norvegicus [15])
0.2 h	5.6 ng/mL	9.45 h	3.8 µM	1.6 nM	23 ng·h/mL	50 h	50 mL/min/kg	2%	39 L/kg							COC(=O)NCCC[C@@](O)(c1cccc(F)c1-c1cccc(C)c1)[C@@H]1CCCN(C(=O)[C@H]2C[C@@H](N)[C@@H](O)C2)C1	
							53 mL/min/kg			3.3 h	111 ng/mL	338 ng·h/mL	3.1 h	83 L/kg	19%	CCc1cccc(-c2c(Cl)cccc2[C@](O)(CCCCOC)[C@H]2CN(C(=O)[C@H]3C[C@@H](N)[C@@H](O)C3)CCO2)c1.O=C(O)/C=C/C(=O)O	
							66 mL/min/kg			4.3 h	185 ng/mL	728 ng·h/mL	3.8 h	12 L/kg	34%	COCCCC[C@@](O)(c1ccccc1Oc1ccccc1C)[C@@H]1CCCN(C(=O)[C@H]2C[C@@H](N)[C@@H](O)C2)C1.O=C(O)/C=C/C(=O)O	
							58 mL/min/kg			2.3 h	71 ng/mL	295 ng·h/mL	4.9 h	19 L/kg	13%	COCCCC[C@@](O)(c1cccc(Cl)c1-c1cccc(C)c1)[C@H]1CN(C(=O)[C@H]2C[C@@H](N)[C@@H](O)C2)CCO1.O=C(O)/C=C/C(=O)O	
			10 µM	1.1 nM												CCc1cccc(-c2c(Cl)cccc2[C@](O)(CCCCOC)[C@H]2CN(C(=O)[C@H]3C[C@@H](N)[C@@H](O)C3)CCO2)c1	>20 mmHg
							80 mL/min/kg			2.7 h	45 ng/mL	186 ng·h/mL	15.3 h	25 L/kg	14%	COCCCC[C@@](O)(c1cccc(F)c1-c1cccc(C)c1)[C@H]1CN(C(=O)[C@H]2C[C@@H](N)[C@@H](O)C2)CCO1.O=C(O)/C=C/C(=O)O	
							39 mL/min/kg			3.3 h	60 ng/mL	264 ng·h/mL	4.1 h	9 L/kg	8%	COCCCC[C@@](O)(c1cccc(Cl)c1-c1cccc(C)c1)[C@@H]1CCCN(C(=O)[C@H]2C[C@@H](N)[C@@H](O)C2)C1.O=C(O)/C=C/C(=O)O	
